In ChEMBL document CHEMBL1151234, “Chemistry of renieramycins. Part 5. Structure elucidation of renieramycin-type derivatives O, Q, R, and S from thai marine sponge Xestospongia species pretreated with potassium cyanide” (J Nat Prod, 2004):

Assays:
[1] = test system: HCT-116; experiment: Cytotoxicity against human HCT116 cells after 4 days; format: functional, cell-based; settings: HCT-116, 96 h
Outline: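 Single-cell suspension of HCT116 cells seeded at 2 × 10^3 cells/well onto serially diluted test compounds, cultured 4 days. Growth read with a cell counting kit. IC50 taken as the concentration giving 50% growth inhibition versus untreated control.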

[2] = test system: QG-56; experiment: Cytotoxicity against human QG56 cells after 4 days; format: functional, cell-based; settings: QG-56, 96 h

Structure (SMILES)	IC50 [1] [nM]	IC50 [2] [nM]
C/C=C(/C)C(=O)OC[C@H]1c2c(c(OC(C)=O)c(C)c(OC)c2OC(C)=O)C[C@H]2[C@H]3c4c(c(OC(C)=O)c(C)c(OC)c4OC(C)=O)C[C@@H]([C@H](C#N)N12)N3C	3	7.9
C/C=C(/C)C(=O)OC[C@H]1C2=C(C[C@H]3[C@H]4C5=C(C(=O)C(C)=C(OC)C5=O)[C@H](OC(C)=O)[C@@H]([C@H](C#N)N13)N4C)C(=O)C(C)=C(OC)C2=O	120	300
C/C=C(/C)C(=O)OC[C@H]1c2c(c(OC(C)=O)c(C)c(OC)c2OC(C)=O)C[C@H]2[C@H]3C4=C(C[C@@H]([C@H](C#N)N12)N3C)C(=O)C(C)=C(OC)C4=O	1.9	3.9
C/C=C(/C)C(=O)OC[C@H]1C2=C(C[C@H]3[C@H]4c5c(OC(C)=O)c(OC)c(C)c(OC(C)=O)c5[C@H](OC(C)=O)[C@@H]([C@H](C#N)N13)N4C)C(=O)C(C)=C(OC)C2=O	630	1600
C/C=C(/C)C(=O)OC[C@H]1C2=C(C[C@H]3[C@H]4c5c(O)c(OC)c(C)c(O)c5C(=O)[C@@H]([C@H](C#N)N13)N4C)C(=O)C(C)=C(OC)C2=O [RENIERAMYCIN Q]	59	71
C/C=C(/C)C(=O)OC[C@H]1C2=C(C[C@H]3[C@H]4C5=C(C(=O)C(C)=C(OC)C5=O)[C@H](OC)[C@@H]([C@H](C#N)N13)N4C)C(=O)C(C)=C(OC)C2=O [RENIERAMYCIN R]	23	29
C/C=C(/C)C(=O)OC[C@H]1C2=C(C[C@H]3[C@H]4C5=C(C[C@@H]([C@H](C#N)N13)N4C)C(=O)C(C)=C(OC)C5=O)C(=O)C(C)=C(O)C2=O [RENIERAMYCIN S]	15	26
